Test results: ChEMBL document CHEMBL2407014, “Suberoylanilide hydroxamic acid, a histone deacetylase inhibitor, induces the production of anti-inflammatory cyclodepsipeptides from Beauveria felina” (J Nat Prod, 2013)
Starred links: 1 amine or outer side, 2 acyl side, 3 side chain; linkers in the order of their positions; H or OH if unused. Non-standard residues stand in square brackets, D forms with d. Residues, ends and D or L forms follow the SMILES beside them. ξ: configuration not given here. X1 = C[C@H]1CCN([*:1])[C@@H]1C(=O)[*:2]; X2 = CC1CCN([*:1])[C@@H]1C(=O)[*:2]; Hica(2S) = CC(C)C[C@H](O)C(=O)O; ξLac(3-iPr) = CC(C)CC(O)C(=O)O; NMeV = CN[C@H](C(=O)O)C(C)C; βAla = NCCC(=O)O

Legend:
[1] = Cytotoxicity against human neutrophils by LDH release assay; assay type: cell-based; details: neutrophil
[2] = Antiinflammatory activity in human neutrophils assessed as inhibition of FMLP-induced superoxide anion production treated 5 mins before FMLP addition measured after 10 mins; assay type: functional, cell-based; details: Neutrophil
Method in brief: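 Neutrophils from healthy adult donors' venous blood (dextran sedimentation, Ficoll centrifugation), with 0.5 mg/mL ferricytochrome c and 1 mM Ca²⁺, equilibrated 37 °C 2 min, compound 5 min, cytochalasin B (1 μg/mL) 3 min, then FMLP 100 nM for 10 min. SOD-inhibitable (100 U/mL) ferricytochrome c reduction read continuously at 550 nm; IC50 as 50% inhibition concentration.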

[3] = Antiinflammatory activity in human neutrophils assessed as inhibition of FMLP-induced elastase release treated 5 mins before FMLP addition; assay type: functional, cell-based; details: Neutrophil
Method in brief: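 Neutrophils (6 × 10⁵/mL) with MeO-Suc-Ala-Ala-Pro-Val-p-nitroanilide substrate (100 μM), equilibrated 37 °C 2 min, compound 5 min, then activated with FMLP (100 nM)/cytochalasin B (0.5 μg/mL). Absorbance at 405 nm monitored continuously; results as percentage of initial elastase rate; IC50 as concentration giving 50% inhibition.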

IC50 [2] [µM] | IC50 [3] [µM] | SMILES | Activity [1]
10 | – | CC(C)C[C@@H]1OC(=O)CCNC(=O)[C@H](C(C)C)N(C)C(=O)[C@H](C(C)C)NC(=O)[C@H](Cc2ccccc2)NC(=O)[C@@H]2CCCN2C1=O (cyclo(FV[NMeV][βAla][Hica(2S)]P)) | Non-toxic
10.9 | 10 | CC(C)C[C@@H]1OC(=O)CCNC(=O)[C@H](C(C)C)N(C)C(=O)[C@H](C(C)C)NC(=O)[C@H](Cc2ccccc2)NC(=O)[C@@H]2[C@@H](C)CCN2C1=O (cyclo(FV[NMeV][βAla][Hica(2S)][X1])) | Non-toxic
0.69 | 6.72 | O=c1c(-c2ccc(O)cc2)coc2cc(O)cc(O)c12 [GENISTEIN] | –
10.1 | 12.1 | CC(C)CC1OC(=O)CCNC(=O)[C@H](C(C)C)N(C)C(=O)[C@H](C(C)C)N(C)C(=O)[C@H](Cc2ccccc2)NC(=O)[C@@H]2C(C)CCN2C1=O (stereo not given in full) [ISARIDIN C2] (cyclo(F[NMeV][NMeV][βAla][ξLac(3-iPr)][X2])) | Non-toxic
– | 15.1 | CC[C@H](C)[C@@H]1NC(=O)[C@@H]2[C@@H](C)CCN2C(=O)[C@@H](CC(C)C)OC(=O)CCNC(=O)[C@H](C)N(C)C(=O)[C@H](C(C)C)N(C)C1=O [ROSEOCARDIN] | Non-toxic

SMILES | IC50 [2] [µM] | IC50 [3] [µM] | Activity [1]
CC(C)CC1OC(=O)CCNC(=O)[C@H](C(C)C)N(C)C(=O)[C@H](C(C)C)N(C)C(=O)[C@H](Cc2ccccc2)NC(=O)[C@@H]2CCCN2C1=O (stereo not given in full) [ISARIDIN E] (cyclo(F[NMeV][NMeV][βAla][ξLac(3-iPr)]P)) | 12.2 | 12.8 | Non-toxic
